Results: ChEMBL document CHEMBL1772996, “Bioactive constituents from the roots of Panax japonicus var. major and development of a LC-MS/MS method for distinguishing between natural and artifactual compounds” (J Nat Prod, 2011)
≈ marks a conversion by molar mass, not a printed value. Calls of active or inactive are those of the source. No cut-off for these calls is given here.

Legend:
KB = assay: Cytotoxicity against human KB cells assessed as growth inhibition after 3 days by sulforhodamine B assay; assay type: functional
HCT-8 = assay: Cytotoxicity against human HCT8 cells assessed as growth inhibition after 3 days by sulforhodamine B assay; assay type: functional, cell-based
Neutrophil [1] = assay: Inhibition of fMLP/CB-stimulated superoxide anion generation in human neutrophils at 30 uM relative to control; assay type: functional
Procedure, shortened: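 Neutrophils isolated by dextran sedimentation, Ficoll Hypaque and hypotonic lysis, kept in Ca2+-free HBSS pH 7.4 at 4 °C. Given 0.5 mg/mL ferricytochrome c and 1 mM Ca2+, equilibrated 37 °C 2 min, compound 5 min. CB 1 μg/mL for 3 min, then 100 nM fMLP for 10 min. SOD-inhibitable ferricytochrome c reduction followed at 550 nm with stirring; mean ± S.E.M., n = 3–4.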

DU-145 = assay: Cytotoxicity against human DU145 cells assessed as growth inhibition after 3 days by sulforhodamine B assay; assay type: functional
A549 = assay: Cytotoxicity against human A549 cells assessed as growth inhibition after 3 days by sulforhodamine B assay; assay type: functional, cell-based
Neutrophil [2] = assay: Inhibition of fMLP/CB-activated human neutrophil degranulation assessed as inhibition of elastase release at 30 uM using MeO-Suc-Ala-Ala-Pro-Val-p-nitroanilide as a substrate after 5 mins relative to control; assay type: functional
Procedure, shortened: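 Isolated human neutrophils (dextran sedimentation, Ficoll Hypaque, hypotonic erythrocyte lysis; >98% viable by trypan blue) at 5×10^5/mL in Ca2+-free HBSS pH 7.4 with 100 μM MeO-Suc-Ala-Ala-Pro-Val-p-nitroanilide. Equilibrated 37 °C 2 min, compound 5 min, then activated with 100 nM fMLP plus 0.5 μg/mL CB. A405 monitored continuously. Expressed as % of initial elastase release rate in drug-free fMLP/CB control; mean ± S.E.M., n = 3–4.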

Neutrophil [3] = assay: Inhibition of fMLP/CB-stimulated superoxide anion generation in human neutrophils; assay type: functional, cell-based
Procedure, shortened: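 Isolated human neutrophils (dextran sedimentation, Ficoll Hypaque, hypotonic lysis; >98% viable) with 0.5 mg/mL ferricytochrome c and 1 mM Ca2+, 37 °C 2 min, compound 5 min; CB 1 μg/mL 3 min, then 100 nM FMLP 10 min; SOD-inhibitable cytochrome c reduction followed continuously at 550 nm with stirring; mean ± S.E.M., n = 3–4; top concentration 30 μM.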

Neutrophil [4] = assay: Inhibition of fMLP/CB-activated human neutrophil degranulation assessed as inhibition of elastase release using MeO-Suc-Ala-Ala-Pro-Val-p-nitroanilide as a substrate after 5 mins; assay type: functional, cell-based
Procedure, shortened: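 Neutrophils from dextran sedimentation, Ficoll Hypaque centrifugation and hypotonic erythrocyte lysis (>98% viable by trypan blue), held in Ca2+-free HBSS pH 7.4 at 4 °C; 5×10^5/mL cells with 100 μM substrate equilibrated 37 °C 2 min, compound 5 min, then 100 nM FMLP plus 0.5 μg/mL CB; A405 monitored continuously; expressed as % of initial rate in drug-free activated control; mean ± S.E.M., n = 3–4; top concentration 30 μM.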

Structure (SMILES) | growth inhibition (GI) (KB) | growth inhibition (GI) (HCT-8) | inhibition at 30 µM (Neutrophil [1]) [%] | growth inhibition (GI) (DU-145) | growth inhibition (GI) (A549) | inhibition at 30 µM (Neutrophil [2]) [%] | IC50 (Neutrophil [3]) [µM] | GI50 (KB; 72 h) [µg/mL] | GI50 (DU-145; DU-145, 72 h) [µg/mL] | IC50 (Neutrophil [4]) [µM]
CC1(C)CC[C@]2(C(=O)O[C@@H]3O[C@H](CO)[C@@H](O)[C@H](O)[C@H]3O)CC[C@]3(C)C(=CC[C@@H]4[C@@]5(C)CC[C@H](O[C@@H]6O[C@H](C(=O)O)[C@@H](O[C@H]7O[C@@H](CO)[C@H](O)[C@H]7O)[C@H](O[C@@H]7O[C@H](CO)[C@@H](O)[C@H](O)[C@H]7O)[C@H]6O)C(C)(C)[C@@H]5CC[C@]43C)[C@@H]2C1 [STIPULEANOSIDE R2] | inactive | inactive | 0.78 | inactive | inactive | 23.7 | – | – | – | –
CC[C@H](CC[C@@H](C)[C@H]1CC[C@H]2[C@@H]3CC=C4C[C@@H](O[C@@H]5O[C@H](CO)[C@@H](O)[C@H](O)[C@H]5O)CC[C@]4(C)[C@H]3CC[C@]12C)C(C)C [SITOGLUSIDE] | inactive | inactive | 7.45 | inactive | inactive | 21.7 | – | – | – | –
CC(C)=CCC[C@](C)(O)[C@H]1CC[C@]2(C)[C@@H]1[C@H](O)C[C@@H]1[C@@]3(C)CC[C@H](O)C(C)(C)[C@@H]3[C@@H](O[C@@H]3O[C@H](CO)[C@@H](O)[C@H](O)[C@H]3O[C@@H]3O[C@H](CO)[C@@H](O)[C@H](O)[C@H]3O)C[C@]12C [GINSENOSIDE RF] | inactive | inactive | 8.94 | inactive | inactive | 29.5 | – | – | – | –
CC(C)=CCC[C@](C)(O)[C@H]1CC[C@]2(C)[C@@H]1[C@H](O)C[C@@H]1[C@@]3(C)CC[C@H](O[C@@H]4O[C@H](CO)[C@@H](O)[C@H](O)[C@H]4O[C@@H]4O[C@H](CO)[C@@H](O)[C@H](O)[C@H]4O)C(C)(C)[C@@H]3CC[C@]12C | inactive | inactive | – | inactive | inactive | – | – | – | – | –
CCCCOC(=O)[C@H]1O[C@@H](O[C@H]2CC[C@]3(C)[C@H]4CC=C5[C@@H]6CC(C)(C)CC[C@]6(C(=O)O[C@@H]6O[C@H](CO)[C@@H](O)[C@H](O)[C@H]6O)CC[C@@]5(C)[C@]4(C)CC[C@H]3C2(C)C)[C@H](O[C@@H]2OC[C@@H](O)[C@H](O)[C@H]2O)[C@@H](O)[C@@H]1O | inactive | inactive | – | inactive | inactive | 20 | 21.2 | – | – | –
CC(C)=CCC[C@](C)(O[C@@H]1O[C@H](CO)[C@@H](O)[C@H](O)[C@H]1O)[C@H]1CC[C@]2(C)[C@@H]1[C@H](O)C[C@@H]1[C@@]3(C)CC[C@H](O[C@@H]4O[C@H](CO)[C@@H](O)[C@H](O)[C@H]4O[C@@H]4O[C@H](CO)[C@@H](O)[C@H](O)[C@H]4O)C(C)(C)[C@@H]3CC[C@]12C [GINSENOSIDE RD] | inactive | inactive | -3.54 | inactive | inactive | 2.88 | – | – | – | –
CC(C)(O)[C@@H]1CC[C@@](C)([C@H]2CC[C@]3(C)[C@@H]2[C@H](O)C[C@@H]2[C@@]4(C)CC[C@H](O)C(C)(C)[C@@H]4[C@@H](O[C@@H]4O[C@H](CO)[C@@H](O)[C@H](O)[C@H]4O[C@@H]4O[C@H](CO)[C@@H](O)[C@H](O)[C@H]4O)C[C@]23C)O1 | inactive | inactive | 7.4 | inactive | inactive | -4.95 | – | – | – | –
CC(C)=CCC[C@](C)(O[C@@H]1O[C@H](CO[C@@H]2O[C@H](CO)[C@@H](O)[C@H](O)[C@H]2O)[C@@H](O)[C@H](O)[C@H]1O)[C@H]1CC[C@]2(C)[C@@H]1[C@H](O)C[C@@H]1[C@@]3(C)CC[C@H](O[C@@H]4O[C@H](CO)[C@@H](O)[C@H](O)[C@H]4O[C@@H]4O[C@H](CO)[C@@H](O)[C@H](O)[C@H]4O)C(C)(C)[C@@H]3CC[C@]12C [GINSENOSIDE RB1] | inactive | inactive | 10.8 | inactive | inactive | 7.36 | – | – | – | –
COC(=O)[C@H]1O[C@@H](O[C@H]2CC[C@]3(C)[C@H]4CC=C5[C@@H]6CC(C)(C)CC[C@]6(C(=O)O[C@@H]6O[C@H](CO)[C@@H](O)[C@H](O)[C@H]6O)CC[C@@]5(C)[C@]4(C)CC[C@H]3C2(C)C)[C@H](O)[C@@H](O)[C@@H]1O[C@@H]1O[C@@H](CO)[C@H](O)[C@H]1O | inactive | inactive | – | inactive | inactive | 27.5 | 19.7 | – | – | –
CC(C)=CCC[C@](C)(O[C@@H]1O[C@H](CO)[C@@H](O)[C@H](O)[C@H]1O)[C@H]1CC[C@]2(C)[C@@H]1[C@H](O)C[C@@H]1[C@@]3(C)CC[C@H](O)C(C)(C)[C@@H]3[C@@H](O[C@@H]3O[C@H](CO)[C@@H](O)[C@H](O)[C@H]3O)C[C@]12C [GINSENOSIDE RG1] | inactive | inactive | 14.1 | inactive | inactive | 19 | – | – | – | –
CC(C)=CC/C=C(\C)[C@H]1CC[C@]2(C)[C@@H]1[C@H](O)C[C@@H]1[C@@]3(C)CC[C@H](O[C@@H]4O[C@H](CO)[C@@H](O)[C@H](O)[C@H]4O[C@@H]4O[C@H](CO)[C@@H](O)[C@H](O)[C@H]4O)C(C)(C)[C@@H]3CC[C@]12C | inactive | inactive | – | inactive | inactive | – | – | – | – | –
CC(C)=CCC[C@@](C)(O)[C@H]1CC[C@]2(C)[C@@H]1[C@H](O)C[C@@H]1[C@@]3(C)CC[C@H](O[C@@H]4O[C@H](CO)[C@@H](O)[C@H](O)[C@H]4O[C@@H]4O[C@H](CO)[C@@H](O)[C@H](O)[C@H]4O)C(C)(C)[C@@H]3CC[C@]12C | inactive | inactive | – | inactive | inactive | – | – | – | – | –
C/C(=C/CC[C@](C)(O)[C@H]1CC[C@]2(C)[C@@H]1[C@H](O)C[C@@H]1[C@@]3(C)CC[C@H](O)C(C)(C)[C@@H]3[C@@H](O[C@@H]3O[C@H](CO)[C@@H](O)[C@H](O)[C@H]3O[C@@H]3O[C@H](CO)[C@@H](O)[C@H](O)[C@H]3O)C[C@]12C)CO [PANAJAPONOL A] | – | Active | 20.3 | – | Active | 42 | – | 6.3 (≈ 7.71 µM) | 7.3 (≈ 8.93 µM) | –
CC1(C)CC[C@]2(C(=O)O[C@@H]3O[C@H](CO)[C@@H](O)[C@H](O)[C@H]3O)CC[C@]3(C)C(=CC[C@@H]4[C@@]5(C)CC[C@H](O[C@@H]6O[C@H](C(=O)O)[C@@H](O[C@@H]7O[C@@H](CO)[C@H](O)[C@H]7O)[C@H](O)[C@H]6O)C(C)(C)[C@@H]5CC[C@]43C)[C@@H]2C1 | inactive | inactive | 14.6 | inactive | inactive | 27.6 | – | – | – | –
CC1(C)CC[C@]2(C(=O)O[C@@H]3O[C@H](CO)[C@@H](O)[C@H](O)[C@H]3O)CC[C@]3(C)C(=CC[C@@H]4[C@@]5(C)CC[C@H](O)C(C)(C)[C@@H]5CC[C@]43C)[C@@H]2C1 | inactive | inactive | 43.6 | inactive | inactive | – | – | – | – | 9.64
